# How the values were obtained:
# [1] = melting temperature; fluorescence melt of hairpins on a sequencing array, two-state fit, raised by 9.35 °C to match UV melts; settings: sodium 0.088 M
# Outline: (§1)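 Folding enthalpy and melting temperature come from bootstrapped two-state fits to Cy3 fluorescence of library hairpins carrying annealed Cy3 and quencher oligos on a sequenced MiSeq flow cell. Imaging was done in 50 mM Na-HEPES pH 8.0, 25 mM NaCl, stepping by 2.5 °C up to 60 °C, and signals were normalised to pre-quench Cy3 and to control constructs. Results of four replicates were combined by inverse variance, and fitted temperatures were raised by 9.35 °C to match UV melts.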
# [2] = folding enthalpy; higher = less favourable; fluorescence melt of hairpins on a sequencing array, two-state fit; settings: sodium 0.088 M
# Outline: as §1
Sequence,Tm [1],folding enthalpy [2]
GCACCTCGAAAGAGTGC (((.(((....)))))),53.3 °C,-46.4 kcal/mol
GCACGACCGAAAGGTTGC (((..(((....)))))),38.1 °C,-14.4 kcal/mol
GCACGACGAAAGTCATGC (((.(((....))).))),52.6 °C,-36.5 kcal/mol
GCACGAGGAAACCCGTAC (.(((.(....).))).),21.9 °C,-6.61 kcal/mol
GCACGAGGAAACTCGTAC (.(((((....))))).),38.9 °C,-12.7 kcal/mol
GCACGCCCGAAAGGGTGC (((..(((....)))))),49.9 °C,-11.8 kcal/mol
GCACGCGAAAGCGATGC ((((((....))).))),65.2 °C,-21.3 kcal/mol
GCACGCGAAAGCGCATGC ((((((....)))..))),43 °C,-13.6 kcal/mol
GCACGCGAAAGCGGGTGC ((((((....)))..))),66.1 °C,-17.4 kcal/mol
GCACGCGAAAGCGTTTGC ((((((....)))..))),42.9 °C,-10.6 kcal/mol
GCACGCGGAAACGCATGC (((.(((....))).))),52.8 °C,-40.4 kcal/mol
GCACGGCGAAAGCAATGC (((..((....))..))),39.1 °C,-15.5 kcal/mol
GCACGGCGAAAGCCCCGC ((..(((....)))..)),32.2 °C,-8.33 kcal/mol
GCACGGCGAAAGCCCTGC (((.(((....))).))),47.3 °C,-26 kcal/mol
GCACGGCGAAAGCCTAGC ((..(((....)))..)),39.5 °C,-14.4 kcal/mol
GCACGGCGAAAGCCTTGC (((.(((....))).))),54.2 °C,-54.8 kcal/mol
GCACGGGGAAACCCACGC ((..(((....)))..)),41.5 °C,-23.9 kcal/mol
GCACGGGGAAACTCGTGC (((((.(....).))))),60.5 °C,-45.9 kcal/mol
GCACGGTCGAAAGACTGC (((..(((....)))))),39.4 °C,-13.9 kcal/mol
GCACGTGGAAACACGCAC (..((((....))))..),29.2 °C,-9.68 kcal/mol
GCACTACGAAAGTAATGC (((.(((....))).))),43.7 °C,-29.3 kcal/mol
GCACTAGGAAACTAGCGC ((.((((....)))).)),45.5 °C,-33.4 kcal/mol
GCACTCCCGAAAGGGTGC (((..(((....)))))),50.7 °C,-24.2 kcal/mol

Sequence,Tm [1],folding enthalpy [2]
GCACTCCGAAAGGATTGC (((.(((....))).))),50.6 °C,-28.1 kcal/mol
GCACTCGAAAGAGATGC ((((((....))).))),49.4 °C,-29.4 kcal/mol
GCACTCGAAAGAGGGTGC ((((((....)))..))),50.8 °C,-31.5 kcal/mol
GCACTCGAAAGAGTTGC ((((((....))).))),51.4 °C,-22.3 kcal/mol
GCACTCGGAAACGAGCAC (..((((....))))..),29.3 °C,-11.7 kcal/mol
GCACTCTCGAAAGAGTGC (((..(((....)))))),65 °C,-45.9 kcal/mol
GCACTGCGAAAGCAGCGC ((.((((....)))).)),69.1 °C,-28.9 kcal/mol
GCACTGCGAAAGCGCTGC (((..((....))..))),42.6 °C,-20.6 kcal/mol
GCACTGGGAAACCGGTGC ((((.((....)).)))),59.6 °C,-44.1 kcal/mol
GCACTGTCGAAAGACTGC (((..(((....)))))),39.4 °C,-15.9 kcal/mol
GCAGACCGAAAGGTATGC (((.(((....))).))),64.1 °C,-39.5 kcal/mol
GCAGACGAAAGTCAATGC ((((((....)))..))),43.9 °C,-19.3 kcal/mol
GCAGACGAAAGTCAGTGC ((((((....)))..))),46.4 °C,-19 kcal/mol
GCAGACGAAAGTCATTGC ((((((....)))..))),37.1 °C,-16.5 kcal/mol
GCAGACGAAAGTCCATGC ((((((....)))..))),35.3 °C,-16.5 kcal/mol
GCAGACGAAAGTCCGTGC ((((((....)))..))),38.6 °C,-15.1 kcal/mol
GCAGACGAAAGTCCTGC ((((((....))).))),52.9 °C,-23.8 kcal/mol
GCAGACGAAAGTCGCTGC ((((((....)))..))),57.6 °C,-22.2 kcal/mol
GCAGACGAAAGTCTCTGC ((((((....)))..))),44.1 °C,-14.8 kcal/mol
GCAGACGCGAAAGCGTGC (((..(((....)))))),52 °C,-11.8 kcal/mol
GCAGACGGAAACATCCGC ((.((.(....).)).)),26.5 °C,-13.3 kcal/mol
GCAGACGGAAACGCCTGC ((((.((....)).)))),56 °C,-51.1 kcal/mol
GCAGACGGAAACGTCCAC (..((((....))))..),32.1 °C,-9.46 kcal/mol

Sequence,Tm [1],folding enthalpy [2]
GCAGACTCGAAAGAGTGC (((..(((....)))))),43.4 °C,-16 kcal/mol
GCAGAGCGAAAGCCCGGC ((.(.((....)).).)),44.8 °C,-17.9 kcal/mol
GCAGAGCGAAAGCTCAGC ((.((((....)))).)),64.8 °C,-20.4 kcal/mol
GCAGAGCGAAAGCTCCGC ((.((((....)))).)),61.1 °C,-16.8 kcal/mol
GCAGAGGGAAACCTCCAC (..((((....))))..),25.4 °C,-13.7 kcal/mol
GCAGAGGGAAACCTCTGC (((((((....))))))),67.9 °C,-46.2 kcal/mol
GCAGCAGGAAACCGCTGC (((((.(....).))))),58.1 °C,-41.3 kcal/mol
GCAGCAGGAAACTGCCAC (..((((....))))..),31.6 °C,-11 kcal/mol
GCAGCATCGAAAGATTGC (((..(((....)))))),33.9 °C,-16.9 kcal/mol
GCAGCCACGAAAGTGTGC (((..(((....)))))),40.2 °C,-12.5 kcal/mol
GCAGCCGAAAGGCACTGC ((((((....)))..))),45.4 °C,-13.7 kcal/mol
GCAGCCGAAAGGCATGC ((((((....))).))),62 °C,-19.6 kcal/mol
GCAGCCGAAAGGCGATGC ((((((....)))..))),53.2 °C,-14.2 kcal/mol
GCAGCCGAAAGGCGTGC ((((((....))).))),65 °C,-16.5 kcal/mol
GCAGCCGAAAGGCGTTGC ((((((....)))..))),53.3 °C,-13.8 kcal/mol
GCAGCGCGAAAGCACAGC ((.(.((....)).).)),43.8 °C,-19.9 kcal/mol
GCAGCGCGAAAGCAGTGC (((..((....))..))),52.8 °C,-18.1 kcal/mol
GCAGCGCGAAAGCGTCGC ((..(((....)))..)),57.1 °C,-17.5 kcal/mol
GCAGCGCGAAAGCTCAGC ((.(.((....)).).)),39.9 °C,-10.6 kcal/mol
GCAGCGCGAAAGCTTTGC (((..((....))..))),37.4 °C,-16.7 kcal/mol
GCAGCGGGAAACTGCTGC (((((.(....).))))),66 °C,-43.1 kcal/mol
GCAGCTACGAAAGTATGC (((..(((....)))))),36.1 °C,-15 kcal/mol
GCAGCTCGAAAGAGATGC (((.(((....))).))),68.6 °C,-42.1 kcal/mol

Sequence,Tm [1],folding enthalpy [2]
GCAGCTGGAAACAGCCGC ((.((((....)))).)),50.6 °C,-29.3 kcal/mol
GCAGGACGAAAGTCGTGC (((.(((....))).))),62.6 °C,-42.8 kcal/mol
GCAGGAGGAAACTCCCGC ((.((((....)))).)),45.8 °C,-24.1 kcal/mol
GCAGGATCGAAAGATTGC (((..(((....)))))),31.4 °C,-19.8 kcal/mol
GCAGGCCGAAAGGCTGC (((.(((....)))))),67.3 °C,-22.2 kcal/mol
GCAGGCGAAAGCCAATGC ((((((....)))..))),49.1 °C,-15.5 kcal/mol
GCAGGCGAAAGCCCATGC ((((((....)))..))),41.4 °C,-13.2 kcal/mol
GCAGGCGAAAGCCCTGC ((((((....))).))),65.6 °C,-19.2 kcal/mol
GCAGGCGAAAGCCGTGC ((((((....))).))),62.8 °C,-17.1 kcal/mol
GCAGGCGAAAGCCTATGC ((((((....)))..))),47.6 °C,-13.9 kcal/mol
GCAGGGCGAAAGCACAGC ((.(.((....)).).)),56.8 °C,-20.6 kcal/mol
GCAGGGCGAAAGCAGTGC (((..((....))..))),56.7 °C,-18.3 kcal/mol
GCAGGGCGAAAGCATTGC (((..((....))..))),53 °C,-19.6 kcal/mol
GCAGGGCGAAAGCCAGGC ((..(((....)))..)),60.1 °C,-19.3 kcal/mol
GCAGGGCGAAAGCCCCGC ((.((((....)))).)),62.8 °C,-14.5 kcal/mol
GCAGGGCGAAAGCCGGGC ((..(((....)))..)),56.9 °C,-17.4 kcal/mol
GCAGGGCGAAAGCCTCGC ((..(((....)))..)),52 °C,-16.4 kcal/mol
GCAGGGCGAAAGCGCGGC ((.(.((....)).).)),62.9 °C,-29.2 kcal/mol
GCAGGGGGAAACCCCTAC (.(((((....))))).),35.4 °C,-14.2 kcal/mol
GCAGGGGGAAACTCCTGC (((((.(....).))))),57.6 °C,-43.4 kcal/mol
GCAGTAACGAAAGTTTGC (((..(((....)))))),37.6 °C,-21.9 kcal/mol
GCAGTAGCGAAAGCTTGC (((..(((....)))))),45 °C,-17.8 kcal/mol
